Values after ≈ are worked out from the molar mass of the structure shown.
test system: Mycobacterium tuberculosis; assay: Antitubercular activity against Mycobacterium tuberculosis H37Rv after 7 days; type: functional, organism-based; settings: 168 h
Summary of the method: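 MABA in 7H9 broth with 0.2% glycerol, 1.0 g/l Casitone, 10% OADC and 0.05% Tween 80, grown to OD600 0.4. Culture diluted 1:50 to give 2 × 10^5 CFU/ml. Twofold serial dilutions made from DMSO stock. Incubated 37 °C for 7 days, then alamar blue added and read after 24 h. MIC is the lowest concentration preventing the blue-to-pink change. Rifampicin reference.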

| SMILES | MIC [µM] | IC50 [nM] |
| --- | --- | --- |
| Cc1ccc(NC(=O)C2CC(=O)N(CCc3c[nH]c4ccc(Cl)cc34)C2)cc1 (stereo not drawn) | 80.8 (≈ 32 µg/mL) | – |
| Cc1[nH]c2cc(C(=O)N3CCN(Cc4ccccc4)CC3)ccc2c1C | 368 (≈ 128 µg/mL) | – |
| COc1cccc(CNC(=O)CN2CCCN(Cc3ccc(Cl)cc3)S2(=O)=O)c1 | 146 (≈ 64 µg/mL) | – |
| Cc1oc(-c2ccccc2)nc1CN1CCN(C(=O)c2ccccc2)CC1 | 187 (≈ 67.8 µg/mL) | – |
| O=C(C1CC(=O)N(C2CCCC2)C1)N1CCC(Cc2ccccc2)CC1 (stereo not drawn) | 361 (≈ 128 µg/mL) | – |
| O=C(NCc1ccc(F)cc1)C1CC(=O)N(C2CCCCCCC2)C1 (stereo not drawn) | 369 (≈ 128 µg/mL) | – |
| O=C(c1ccc(F)cc1)N1CCN(C2c3ccccc3-c3ccccc32)CC1 | 85.9 (≈ 32 µg/mL) | – |
| O=C(c1cccs1)N1CCN(C2c3ccccc3-c3ccccc32)CC1 | 355 (≈ 128 µg/mL) | – |
| CCCCCCCc1ccc(C(=O)Oc2ccc([N+](=O)[O-])cc2)cc1 | 187 (≈ 64 µg/mL) | – |
| Cc1ccc(OC(=O)c2ccc(Cl)cc2)cc1 | 259 (≈ 64 µg/mL) | – |
| CCCCCCc1ccc(C(=O)Oc2ccc(Cl)cc2)cc1 | 202 (≈ 64 µg/mL) | – |
| Cc1ccc(C(=O)CC(=O)c2ccc(Cl)cc2)c(O)c1 | 13.8 (≈ 4 µg/mL) | – |
| CCc1ccc(C(=O)Oc2cccnc2)cc1 | 563 (≈ 128 µg/mL) | – |
| CCCCCc1ccc(OC(=O)c2ccc(Cl)cc2)cc1 | 106 (≈ 32 µg/mL) | – |
| O=C(Nc1ccccc1O)c1ccc(Oc2ccc([N+](=O)[O-])cc2)cc1 | 5.7 (≈ 2 µg/mL) | – |
| Cc1ccc(/N=C/c2cc(Cc3ccccc3Cl)ccc2O)c(O)c1 | 182 (≈ 64 µg/mL) | – |
| O=C1c2ccc(Oc3cccc([N+](=O)[O-])c3)cc2C(=O)N1c1ccccc1O | 85 (≈ 32 µg/mL) | – |
| Oc1cccc(Oc2c(F)c(F)nc(F)c2F)c1 | 247 (≈ 64 µg/mL) | – |
| CCc1ccc(O)c(/N=C/c2cc(Cl)cc(Cl)c2O)c1 | 206 (≈ 64 µg/mL) | – |
| O=[N+]([O-])c1ccc(Oc2cc(C(F)(F)F)ccc2Cl)cc1O | 384 (≈ 128 µg/mL) | – |
| S=C(c1ccc(Br)cc1)N1CCN(Cc2ccccc2)CC1 | 85.2 (≈ 32 µg/mL) | – |

| SMILES | MIC [µM] | IC50 [nM] |
| --- | --- | --- |
| Cc1ccc(S(=O)(=O)N2CCN(C(=O)c3ccc(Br)cc3)CC2)cc1 | 302 (≈ 128 µg/mL) | – |
| Cc1ccc(C(=O)N2CCN(S(=O)(=O)c3ccccc3)CC2)cc1 | 372 (≈ 128 µg/mL) | – |
| O=C(Nc1ccc(C(F)(F)F)cc1)NC1CC(=O)N(C2CCCC2)C1 (stereo not drawn) | 180 (≈ 64 µg/mL) | – |
| CCCCCc1ccc(Oc2ccccc2)c(O)c1 | 3.5 (≈ 0.897 µg/mL) | 17 |
| CCCCCCCCCCCCCCc1ccc(Oc2ccccc2)c(O)c1 | 460 (≈ 176 µg/mL) | 150 |
| CN(C(=O)C1CC(=O)N(C2CCCCCC2)C1)c1cc(-c2ccccc2)c(O)c(-c2ccccc2)c1 (stereo not drawn) | > 125 | 360 |
| O=C(CCN1C(=O)c2ccccc2C1=O)N1CCN(C(c2ccccc2)c2ccccc2)CC1 | 141 (≈ 64 µg/mL) | – |
| Cc1ccc(C(=O)N2CCN(c3cccc(Cl)c3)CC2)cc1C | > 125 | 990 |
| O=C(c1ccccc1)N1CCN(C2c3ccccc3-c3ccccc32)CC1 | > 125 | 90 |
| Oc1cc(CCCc2ccccc2)ccc1Oc1ccc(Cl)cc1Cl | 50 (≈ 18.7 µg/mL) | 50 |
| Oc1cc(CCc2ccccc2)ccc1Oc1ccc(Cl)cc1Cl | 52 (≈ 18.7 µg/mL) | 21 |
| CC(C)Cc1ccc(Oc2ccc(Cl)cc2Cl)c(O)c1 | 60 (≈ 18.7 µg/mL) | 96 |
| CCCCCCc1ccc(Oc2ccccc2)c(O)c1 | 7.8 (≈ 2.11 µg/mL) | 11 |
| O=C(Nc1cc(Br)cc(C(F)(F)F)c1)C1CC(=O)N(C2CCCCC2)C1 (stereo not drawn) | 62.5 (≈ 27.1 µg/mL) | 850 |
| Cc1ccc(C(=O)N2CCN(C3c4ccccc4-c4ccccc43)CC2)cc1 | > 125 | 400 |
| CCCCc1ccc(Oc2ccc(Cl)cc2Cl)c(O)c1 | 30 (≈ 9.34 µg/mL) | 91 |
| Oc1cc(Cc2ccccc2)ccc1Oc1ccc(Cl)cc1Cl | 27 (≈ 9.32 µg/mL) | 51 |
| CN(Cc1c2ccccc2cc2ccccc12)C(=O)C1CC(=O)N(C2CCCCCCC2)C1 (stereo not drawn) | 62.5 (≈ 27.7 µg/mL) | 320 |
| CN(Cc1c2ccccc2cc2ccccc12)C(=O)C1CC(=O)N(C2CC3CCC2C3)C1 (stereo not drawn) | 125 (≈ 53.3 µg/mL) | 460 |
| CCCCCCCCc1ccc(Oc2ccccc2)c(O)c1 | 6.4 (≈ 1.91 µg/mL) | 5 |
| CO[C@H]1/C=C/O[C@@]2(C)Oc3c(C)c(O)c4c(O)c(c(/C=N/N5CCN(C)CC5)c(O)c4c3C2=O)NC(=O)/C(C)=C\C=C\[C@H](C)[C@H](O)[C@@H](C)[C@@H](O)[C@@H](C)[C@H](OC(C)=O)[C@@H]1C [RIFAMPIN] | 0.01 (≈ 0.00823 µg/mL) | – |

Source: ChEMBL document CHEMBL1221391, “Identification of novel antitubercular compounds through hybrid virtual screening approach” (Bioorg Med Chem, 2010)
